Measurements from paper PMC4963206 (ChemMedChem, 2016).
“And” between values parts separate entries of the source, which are not always exact repeats. Identical values can stand only once.

Assays:
[1] = In vivo bioavailability / plasma pharmacokinetics, IP injection; parameters: species or system CD-1 mice
Outline: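 CD-1 mice received 20 mg/kg IP in 10% DMA, 65% PEG 400, 25% saline. Parent compound in plasma was measured to give concentration–time profiles. In one study, a cohort of 3 mice was sampled at 15, 30, 60, 90, 180 and 360 min post-dose, and plasma was analysed for parent compound by LC-MS.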

Plasma protein binding = assay type: in vitro ADME; conditions: CD-1 mice plasma, dialysis 6 hours, 37°C
Outline: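 Plasma protein isolated from CD-1 mice was spiked with the test compound and dialysed against PBS for 6 hours at 37°C under 5% CO₂. Plasma and buffer compartments were both analysed to give the percentage of free compound. Ketoconazole was the positive control.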

[2] = 19F NMR monitoring of reaction with glutathione; assay type: physicochemical; conditions: 100 μM, 10 equivalents of glutathione, 37 °C, 15 hours
Outline: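 Samples were in 100 mM HEPES pH 7.2, 150 mM NaCl, with 10% […] and 1% DMSO final. Test compound at 100 μM was incubated with 10 equivalents of glutathione for 15 hours at 37°C. ¹⁹F NMR spectra were recorded at 37°C on a 600 MHz spectrometer with a room-temperature H(F)CN probe.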

[3] = test system: pSTAT3 / STAT3 in AR230^R cells; assay type: cell-based; conditions: 10 μM, 2 hours pre-treatment, IL-6 and IFN stimulation
STAT1 = biological target: T1, STAT1 (Homo sapiens, UniProt P42224); test: Competitive fluorescence polarization; assay type: binding
T1 sequence (P42224 1-750): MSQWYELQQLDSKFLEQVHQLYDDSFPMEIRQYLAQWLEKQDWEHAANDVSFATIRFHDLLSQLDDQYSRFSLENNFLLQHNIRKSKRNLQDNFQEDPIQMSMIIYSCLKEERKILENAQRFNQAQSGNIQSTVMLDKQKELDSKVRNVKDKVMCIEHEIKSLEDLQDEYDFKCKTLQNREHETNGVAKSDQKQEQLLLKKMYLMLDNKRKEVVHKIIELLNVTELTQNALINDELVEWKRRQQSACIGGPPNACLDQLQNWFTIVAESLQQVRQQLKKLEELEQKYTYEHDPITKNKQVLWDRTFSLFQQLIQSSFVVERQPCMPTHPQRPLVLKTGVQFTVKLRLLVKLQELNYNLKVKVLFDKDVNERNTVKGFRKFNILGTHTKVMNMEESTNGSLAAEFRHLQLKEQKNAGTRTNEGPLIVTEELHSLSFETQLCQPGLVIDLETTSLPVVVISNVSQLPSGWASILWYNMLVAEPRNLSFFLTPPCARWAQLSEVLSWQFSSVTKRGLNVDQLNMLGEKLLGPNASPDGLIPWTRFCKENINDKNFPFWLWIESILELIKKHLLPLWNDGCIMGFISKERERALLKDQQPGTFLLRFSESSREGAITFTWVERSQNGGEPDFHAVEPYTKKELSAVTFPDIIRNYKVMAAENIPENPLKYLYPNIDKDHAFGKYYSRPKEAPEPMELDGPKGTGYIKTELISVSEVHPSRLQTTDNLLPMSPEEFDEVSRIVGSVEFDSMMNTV
Outline: (§1)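 Competitive binding assay in which the test compound displaces a fluoresceinated peptide from the SH2 domain, read by fluorescence polarization. IC50 is reported with a 95% confidence interval, and Ki is reported alongside it.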

STAT3 [4] = biological target: T2, STAT3 (Homo sapiens, UniProt P40763); test: 19F NMR examination of binding to STAT3; conditions: 100 μM compound with STAT3, 37 °C, 1 hour
T2 sequence (P40763 whole entry, species assumed): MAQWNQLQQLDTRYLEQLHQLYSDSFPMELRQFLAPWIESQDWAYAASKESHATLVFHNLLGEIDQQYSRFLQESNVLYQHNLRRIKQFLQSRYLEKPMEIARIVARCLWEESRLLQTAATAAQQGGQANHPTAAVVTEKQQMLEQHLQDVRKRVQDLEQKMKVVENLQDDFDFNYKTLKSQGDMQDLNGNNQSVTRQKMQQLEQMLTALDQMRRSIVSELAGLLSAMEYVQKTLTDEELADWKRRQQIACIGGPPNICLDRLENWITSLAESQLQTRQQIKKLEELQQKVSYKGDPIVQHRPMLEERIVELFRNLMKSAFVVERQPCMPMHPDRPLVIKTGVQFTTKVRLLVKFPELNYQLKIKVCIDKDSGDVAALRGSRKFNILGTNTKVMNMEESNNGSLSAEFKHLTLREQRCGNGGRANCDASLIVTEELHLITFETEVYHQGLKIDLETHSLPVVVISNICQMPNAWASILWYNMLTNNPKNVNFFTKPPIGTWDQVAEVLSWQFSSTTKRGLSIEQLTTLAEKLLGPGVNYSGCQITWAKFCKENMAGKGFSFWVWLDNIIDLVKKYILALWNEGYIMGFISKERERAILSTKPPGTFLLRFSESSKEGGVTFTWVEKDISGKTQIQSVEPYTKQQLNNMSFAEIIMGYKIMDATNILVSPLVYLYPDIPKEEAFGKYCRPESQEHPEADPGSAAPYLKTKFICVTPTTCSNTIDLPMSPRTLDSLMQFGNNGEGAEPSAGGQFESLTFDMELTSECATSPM

AR230 cells = test: Phenotypic screening / cytotoxicity in CML cell line AR230; assay type: cell-based; conditions: read-out: IC50 AR230
AR230^R cells = test: Phenotypic screening / cytotoxicity in TKI-resistant CML cell line AR230^R; assay type: cell-based
[5] = Metabolic stability in CD-1 mouse hepatocytes; assay type: in vitro ADME
Outline: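 CD-1 mouse hepatocytes were incubated with the test compound for 120 min. Remaining parent compound was quantified by LC-MS/MS at regular time points to assess metabolic degradation.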

STAT3 [6] = biological target: T2, STAT3; test: Competitive fluorescence polarization; assay type: binding
Outline: as §1

plasma concentration for the first 120 mins ([1]; CD-1 mice, IP 20 mg/kg): above 2000 ng/mL | half-life ([1]; male, CD-1, mouse, plasma, ip, 20 mg/kg): 85.2 min | bound to mouse plasma proteins (Plasma protein binding): 99.7% | reaction with glutathione (19F NMR) [2]: inert to glutathione | Ki (STAT1): > 250 µM | mode of interaction with STAT3 (19F NMR, fluoride ion production) (STAT3 [4]): non-covalent | fold more resistant to metabolism than SH-4-54 [5]: ~ 4 fold | IC50 (STAT3 [6]): 30 µM | Ki (STAT3 [6]; Ki STAT3, disruption of STAT3:IL-6R/gp130 peptide complex, FP): 15 µM and 15.3 µM
Compound: CC(C)(C)c1ccc(CN(C(=O)CN(C2CC2)S(=O)(=O)c2c(F)c(F)cc(F)c2F)c2ccc(C(=O)O)cc2)cc1 [AM-1-124, 4-(N-(4-(tert-butyl)benzyl)-2-(N-cyclopropyl-2,3,5,6-tetrafluorophenylsulfonamido)acetamido)benzoic acid]
cytokine-induced pSTAT3 activation [3]: partially inhibited cytokine-induced pSTAT3 activation | nuclear STAT3 protein localization [3]: reduced the nuclear STAT3 protein localization | IC50 (AR230 cells): 26.9 µM | fold improvement in selectivity vs SH-4-54 (AR230^R cells): 5 fold | fold selectivity for AR230^R over AR230 cells (AR230^R cells): 5.6 fold | Fold Difference (AR230^R cells; Table 5, AR230 vs AR230^R): 5.6 | IC50 (AR230^R cells; read-out: IC50 AR230^R): 4.8 µM
